# Assay results: ChEMBL document CHEMBL3751740, “New MKLP-2 inhibitors in the paprotrain series: Design, synthesis and biological evaluations” (Bioorg Med Chem, 2016)
# Key:
# A549 = experiment: Growth inhibition of human A549 cells incubated for 4 days by WST-1 assay; type: functional; settings: A549, 96 h
# Procedure, shortened: (§1)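 Cells were kept at 37 °C under 5% CO2 and plated on day 0 at 500–5000 cells/well. On day 1 they received ten concentrations from 0.0025 to 50 µM (final), in triplicate. On day 4 WST-1 was added, followed by 30 min–4 h incubation and absorbance at 450 nm. GI50 is the concentration killing 50% of cells.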
# MDA-MB-231 = experiment: Growth inhibition of human MDA-MB-231 cells incubated for 4 days by WST-1 assay; type: functional; settings: MDA-MB-231, 96 h; procedure, shortened: as §1
# MCF7 = experiment: Growth inhibition of human MCF7 cells incubated for 4 days by WST-1 assay; type: functional; settings: MCF7, 96 h; procedure, shortened: as §1
# [1] = biological target: T1, Kinesin-like protein KIF11 (Homo sapiens) (UniProt P52732); experiment: Inhibition of porcine brain microtubule-stimulated human recombinant GST-tagged Eg5 ATPase activity at 1 mM by microplate reader in presence of Mg2+ ATP relative to control
# T1 sequence (whole entry): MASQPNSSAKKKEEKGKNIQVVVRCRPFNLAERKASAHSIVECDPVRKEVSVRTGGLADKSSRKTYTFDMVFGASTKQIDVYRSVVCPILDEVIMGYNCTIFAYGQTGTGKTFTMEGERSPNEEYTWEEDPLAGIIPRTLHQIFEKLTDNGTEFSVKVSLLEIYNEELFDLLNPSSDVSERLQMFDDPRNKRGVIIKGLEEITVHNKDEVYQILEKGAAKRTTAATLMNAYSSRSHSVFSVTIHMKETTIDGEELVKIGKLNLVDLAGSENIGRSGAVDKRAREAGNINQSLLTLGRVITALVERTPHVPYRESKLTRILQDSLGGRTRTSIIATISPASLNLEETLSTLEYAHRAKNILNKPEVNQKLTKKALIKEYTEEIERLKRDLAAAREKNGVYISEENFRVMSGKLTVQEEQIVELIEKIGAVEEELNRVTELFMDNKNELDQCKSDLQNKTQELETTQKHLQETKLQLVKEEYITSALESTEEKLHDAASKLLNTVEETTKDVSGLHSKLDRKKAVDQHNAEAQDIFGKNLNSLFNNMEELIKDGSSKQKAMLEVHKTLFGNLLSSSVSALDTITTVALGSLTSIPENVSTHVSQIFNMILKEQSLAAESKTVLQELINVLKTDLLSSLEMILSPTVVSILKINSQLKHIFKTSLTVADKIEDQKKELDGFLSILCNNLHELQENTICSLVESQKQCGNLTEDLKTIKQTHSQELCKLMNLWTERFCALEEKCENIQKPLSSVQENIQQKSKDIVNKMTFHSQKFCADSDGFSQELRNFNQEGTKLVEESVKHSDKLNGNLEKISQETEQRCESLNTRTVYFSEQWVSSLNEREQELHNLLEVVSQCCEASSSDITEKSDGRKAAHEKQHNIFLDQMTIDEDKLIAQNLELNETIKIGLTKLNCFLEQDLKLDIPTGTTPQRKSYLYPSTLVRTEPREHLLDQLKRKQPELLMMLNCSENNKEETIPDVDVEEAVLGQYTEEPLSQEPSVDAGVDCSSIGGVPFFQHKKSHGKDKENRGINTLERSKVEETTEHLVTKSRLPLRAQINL
# Procedure, shortened: (§2)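 Motor domain at 15 µM final, in 7.5 mM PIPES-NaOH pH 7.0 with […], 10 µM Taxol, ELIPA 1 and 2 reagents and 1.25 mg/mL microtubules. AMP-PNP, a slowly hydrolysable ATP analog and general ATPase inhibitor, tested at 1 mM. Reaction started with 1 mM Mg2+ATP at 22 °C and read kinetically at 360 nm. Run in triplicate.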
# [2] = biological target: T2, Kinesin-like protein KIF3C (Homo sapiens) (UniProt O14782); experiment: Inhibition of porcine brain microtubule-stimulated human recombinant GST-tagged KIF3C ATPase activity at 1 mM by microplate reader in presence of Mg2+ ATP relative to control; procedure, shortened: as §2
# T2 sequence (whole entry): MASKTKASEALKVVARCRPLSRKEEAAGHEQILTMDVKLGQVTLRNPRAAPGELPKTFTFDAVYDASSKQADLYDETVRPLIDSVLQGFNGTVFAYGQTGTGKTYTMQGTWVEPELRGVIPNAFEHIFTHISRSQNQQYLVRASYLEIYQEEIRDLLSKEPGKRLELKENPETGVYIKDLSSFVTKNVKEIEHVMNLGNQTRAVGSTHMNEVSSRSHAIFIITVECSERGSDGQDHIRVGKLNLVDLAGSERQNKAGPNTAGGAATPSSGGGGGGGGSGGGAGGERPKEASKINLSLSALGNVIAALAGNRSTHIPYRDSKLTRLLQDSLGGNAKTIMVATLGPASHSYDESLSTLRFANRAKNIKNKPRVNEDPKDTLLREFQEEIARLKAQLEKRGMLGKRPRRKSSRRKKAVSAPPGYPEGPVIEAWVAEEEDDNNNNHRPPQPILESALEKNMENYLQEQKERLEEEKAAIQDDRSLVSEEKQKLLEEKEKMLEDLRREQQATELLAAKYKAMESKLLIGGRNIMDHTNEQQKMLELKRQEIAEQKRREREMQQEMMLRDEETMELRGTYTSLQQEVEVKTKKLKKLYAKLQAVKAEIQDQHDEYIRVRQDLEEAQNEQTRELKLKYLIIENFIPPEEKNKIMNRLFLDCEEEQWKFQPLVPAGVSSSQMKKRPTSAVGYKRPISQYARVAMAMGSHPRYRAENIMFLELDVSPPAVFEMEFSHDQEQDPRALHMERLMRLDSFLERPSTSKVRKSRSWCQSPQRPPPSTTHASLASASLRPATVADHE
SMILES,GI50 (A549),GI50 (MDA-MB-231),GI50 (MCF7),inhibition [1],inhibition [2]
COc1ccc2[nH]cc(/C(C#N)=C/c3cccnc3)c2c1,9.4 µM,16.8 µM,15.8 µM,,
Nc1ncnc2c1ncn2[C@@H]1O[C@H](COP(=O)(O)OP(=O)(O)NP(=O)(O)O)[C@@H](O)[C@H]1O,,,,> 30%,> 30%
